Where a name gives a salt, the structure may show the parent alone.
Experiments:
[1] = target: T1, Polyunsaturated fatty acid 5-lipoxygenase (Homo sapiens, UniProt P09917); assay: Inhibition of recombinant human 5LOX expressed in baculovirus infected Sf insect cells using linoleic acid as substrate preincubated for 5 mins followed by substrate addition
T1 sequence (P09917 whole entry): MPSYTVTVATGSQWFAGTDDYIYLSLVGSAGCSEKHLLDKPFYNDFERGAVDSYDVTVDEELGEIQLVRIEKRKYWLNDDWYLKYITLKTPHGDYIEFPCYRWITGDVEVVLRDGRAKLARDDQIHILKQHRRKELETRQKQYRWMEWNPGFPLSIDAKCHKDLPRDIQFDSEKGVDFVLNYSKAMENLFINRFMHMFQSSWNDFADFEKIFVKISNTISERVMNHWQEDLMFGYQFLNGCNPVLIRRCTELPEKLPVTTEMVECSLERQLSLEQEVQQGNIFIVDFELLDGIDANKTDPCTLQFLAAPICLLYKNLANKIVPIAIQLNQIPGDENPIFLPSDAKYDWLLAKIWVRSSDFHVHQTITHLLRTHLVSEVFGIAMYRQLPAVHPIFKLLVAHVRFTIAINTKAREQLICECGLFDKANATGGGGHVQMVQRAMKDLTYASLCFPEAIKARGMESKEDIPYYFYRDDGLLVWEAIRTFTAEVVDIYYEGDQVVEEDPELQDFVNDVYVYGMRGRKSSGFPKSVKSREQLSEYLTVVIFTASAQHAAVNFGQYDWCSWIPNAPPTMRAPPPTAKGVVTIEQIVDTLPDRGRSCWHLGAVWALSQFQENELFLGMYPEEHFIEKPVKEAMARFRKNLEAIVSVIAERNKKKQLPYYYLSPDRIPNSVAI

[2] = target: T2, Prostaglandin G/H synthase 1 (Ovis aries, UniProt P05979); assay: Inhibition of sheep COX1 using arachidonic acid as substrate preincubated for 5 mins followed by substrate addition and measured after 5 mins by UV-visible spectrophotometric method
T2 sequence (P05979 whole entry): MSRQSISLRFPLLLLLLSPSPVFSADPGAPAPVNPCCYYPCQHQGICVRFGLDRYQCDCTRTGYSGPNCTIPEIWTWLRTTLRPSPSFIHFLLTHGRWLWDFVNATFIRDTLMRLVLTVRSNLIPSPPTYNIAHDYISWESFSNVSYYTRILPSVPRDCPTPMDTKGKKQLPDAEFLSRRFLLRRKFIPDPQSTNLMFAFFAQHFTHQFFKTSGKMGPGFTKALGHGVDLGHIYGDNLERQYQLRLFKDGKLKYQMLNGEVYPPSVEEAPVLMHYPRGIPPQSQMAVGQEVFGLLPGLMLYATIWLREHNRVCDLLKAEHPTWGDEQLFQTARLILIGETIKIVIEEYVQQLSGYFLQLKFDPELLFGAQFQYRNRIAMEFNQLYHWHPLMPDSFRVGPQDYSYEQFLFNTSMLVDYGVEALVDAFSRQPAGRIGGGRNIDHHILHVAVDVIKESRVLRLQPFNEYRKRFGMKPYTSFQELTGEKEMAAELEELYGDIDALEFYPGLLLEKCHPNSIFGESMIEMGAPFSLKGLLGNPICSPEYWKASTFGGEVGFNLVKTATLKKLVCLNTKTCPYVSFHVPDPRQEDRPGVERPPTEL
Procedure, shortened: (§1)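 Enzymes activated for 5 min on ice with cofactor solution of 0.9 mM glutathione, hematin and 0.24 mM TMPD in 0.1 M Tris-HCl pH 8.0; COX-2 at 300 units/ml. Reaction started with 30 mM arachidonic acid stock, run 5 min, absorbance read at 570 nm. IC50 taken from inhibition-vs-concentration plots as means of three determinations. SI = IC50(COX-1)/IC50(COX-2).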

[3] = Inhibition of trypsin (unknown origin) using casein as substrate preincubated for 5 mins followed by substrate addition and measured after 20 mins; design: species or system Homo sapiens
Procedure, shortened: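 Trypsin 0.06 mg/ml in 20 mM Tris-HCl pH 7.4 with compound at 31.25–1000 µg/ml, 5 min at 37 °C. 0.8% (w/v) casein added, 20 min further, stopped with 70% perchloric acid. After centrifugation, supernatant absorbance read at 217 nm against buffer blank. % inhibition against control; IC50 from plot; three runs.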

Homo sapiens = organism: Homo sapiens; assay: Selectivity index, ratio of IC50 for sheep COX1 to IC50 for recombinant human COX2 expressed in baculovirus infected Sf21 cells; procedure, shortened: as §1
Mus musculus [4] = assay: Antiinflammatory activity in PGE2-induced paw edema in Balb/c mouse assessed as inhibition of paw edema at 50 mg/kg, ip administered 1 hr prior to PGE2 challenge and measured up to 5 hrs relative to control; format: functional; conditions: time 2-6 hrs
Procedure, shortened: (§2)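 BALB/c mice of either sex (30–35 g), 8 per group, dosed i.p. with 10% DMSO, reference drug or compound (100 mg/kg). After 1 h, subplantar irritant: PGE2 0.01 µg/ml, bradykinin 20 µg/ml, histamine 0.1 ml of 1 mg/ml, or leukotriene 10 µg/ml.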

Mus musculus [5] = assay: Antiinflammatory activity in histamine-induced paw edema in Balb/c mouse assessed as inhibition of paw edema at 1 mg/kg, ip administered 1 hr prior to histamine challenge and measured after 1 hr relative to control; format: functional; conditions: time 2 hrs; procedure, shortened: as §2
Mus musculus [6] = assay: Antiinflammatory activity against carrageenan-induced paw edema in Swiss mouse assessed as inhibition of paw edema at 100 mg/kg administered 30 mins prior to carrageenan challenge and measured after 1 hr by […]-method (reference value: 7.66 +/- 3.753%); format: functional; conditions: 1.5 h, time 90 min
Mus musculus [7] = assay: Antiinflammatory activity in leukotriene-induced paw edema in Balb/c mouse assessed as inhibition of paw edema at 25 mg/kg, ip administered 1 hr prior to leukotriene challenge and measured after 3 hrs relative to control; format: functional; procedure, shortened: as §2
Mus musculus [8] = assay: Antiinflammatory activity against carrageenan-induced paw edema in Swiss mouse assessed as inhibition of paw edema at 100 mg/kg administered 30 mins prior to carrageenan challenge and measured after 3 hrs by […]-method (reference value: 11.41 +/- 3.069%); format: functional; conditions: time 3.5 hrs
Mus musculus [9] = assay: Antiinflammatory activity against carrageenan-induced paw edema in Swiss mouse assessed as inhibition of paw edema at 100 mg/kg administered 30 mins prior to carrageenan challenge and measured after 5 hrs by […]-method (reference value: 7.31 +/- 3.204%); format: functional; conditions: time 5.5 hrs
Mus musculus [10] = assay: Antiinflammatory activity against carrageenan-induced paw edema in Swiss mouse assessed as inhibition of paw edema at 100 mg/kg administered 30 mins prior to carrageenan challenge and measured after 4 hrs by […]-method (reference value: 14.46 +/- 1.568%); format: functional; conditions: time 4.5 hrs
Mus musculus [11] = assay: Antiinflammatory activity against carrageenan-induced paw edema in Swiss mouse assessed as inhibition of paw edema at 100 mg/kg administered 30 mins prior to carrageenan challenge and measured after 2 hrs by […]-method (reference value: 7.39 +/- 2.475%); format: functional; conditions: time 2.5 hrs
[12] = Antiinflammatory activity assessed as inhibition of heat-induced albumin denaturation preincubated for 20 mins followed by heating at 51 degC and measured after 3 mins by UV-vis spectrophotometric method

CC(=O)C(C)(C)C1CC(=O)N(c2ccccc2)C1=O (centres undefined)
IC50 [1]: 53.4 µM
IC50 [2]: 39.3 µM
IC50 [3]: 88.7 µM
Ratio IC50 (Homo sapiens): 0.73

O=C1CCCCC1C1CC(=O)N(c2ccccc2)C1=O (centres undefined)
IC50 [1]: 78.3 µM
IC50 [2]: 65.6 µM
IC50 [3]: 66.3 µM
Ratio IC50 (Homo sapiens): 1.45

CC(=O)CC1CC(=O)N(c2ccccc2)C1=O (centres undefined)
IC50 [1]: 62.4 µM
IC50 [2]: 33.3 µM
IC50 [3]: 151 µM
Ratio IC50 (Homo sapiens): 0.52

NS(=O)(=O)c1ccc(N2C(=O)CC(CC(=O)c3ccccn3)C2=O)cc1 (centres undefined)
IC50 [1]: 0.81 µM
IC50 [2]: 43.7 µM
IC50 [3]: 13.4 µM
Ratio IC50 (Homo sapiens): 4.88

Cc1ccc(-c2cc(C(F)(F)F)nn2-c2ccc(S(N)(=O)=O)cc2)cc1 [CELECOXIB]
inhibition in vivo at 50 mg/kg (Mus musculus [4]): 65.9%

NS(=O)(=O)c1ccc(N2C(=O)CC(C3CCCCC3=O)C2=O)cc1 (centres undefined)
IC50 [1]: 21.3 µM
IC50 [2]: 43.4 µM
Ratio IC50 (Homo sapiens): 2.04

CN(C)CCC(c1ccc(Cl)cc1)c1ccccn1 (centres undefined) [CHLORPHENIRAMINE MALEATE]
inhibition in vivo at 1 mg/kg (Mus musculus [5]): 71.8%

NS(=O)(=O)c1ccc(N2C(=O)CC(C3CCCCCC3=O)C2=O)cc1 (centres undefined)
IC50 [1]: 16.1 µM
IC50 [2]: 49.1 µM
Ratio IC50 (Homo sapiens): 2.36

O=C(O)Cc1ccccc1Nc1c(Cl)cccc1Cl [DICLOFENAC]
IC50 [3]: 42.7 µM

CC(=O)Oc1ccccc1C(=O)O [ASPIRIN]
inhibition in vivo at 100 mg/kg (Mus musculus [6]): 47.5%
inhibition in vivo at 25 mg/kg (Mus musculus [7]): 77.4%
inhibition in vivo at 100 mg/kg (Mus musculus [8]): 53.3%
inhibition in vivo at 100 mg/kg (Mus musculus [9]): 57.6%
inhibition in vivo at 100 mg/kg (Mus musculus [10]): 56.9%
inhibition in vivo at 100 mg/kg (Mus musculus [11]): 54.6%

CC1CCC(=O)C(C2CC(=O)N(Cc3ccccc3)C2=O)C1 (centres undefined)
IC50 [1]: 56.2 µM
IC50 [2]: 51.5 µM
IC50 [3]: 63.5 µM
Ratio IC50 (Homo sapiens): 2.35

O=C1CCCC1C1CC(=O)N(c2ccccc2)C1=O (centres undefined)
IC50 [1]: 98.5 µM
IC50 [2]: 30.3 µM
IC50 [12]: 97.2 µM
IC50 [3]: 85.5 µM
Ratio IC50 (Homo sapiens): 0.58

NS(=O)(=O)c1ccc(N2C(=O)CC(CC(=O)c3ccc(Cl)cc3)C2=O)cc1 (centres undefined)
IC50 [1]: 12.6 µM
IC50 [2]: 68.8 µM
IC50 [3]: 21.5 µM
Ratio IC50 (Homo sapiens): 10.9

O=C1CCOCC1C1CC(=O)N(c2ccccc2)C1=O (centres undefined)
IC50 [1]: 26.8 µM
IC50 [2]: 48.9 µM
IC50 [3]: 117 µM
Ratio IC50 (Homo sapiens): 0.86

COc1ccc(C(=O)CC2CC(=O)N(c3ccc(S(N)(=O)=O)cc3)C2=O)cc1 (centres undefined)
IC50 [1]: 4.74 µM
IC50 [2]: 39.2 µM
IC50 [12]: 24.9 µM
IC50 [3]: 14.9 µM
Ratio IC50 (Homo sapiens): 18.7

NS(=O)(=O)c1ccc(N2C(=O)CC(CC(=O)c3ccccc3)C2=O)cc1 (centres undefined)
IC50 [1]: 5.29 µM
IC50 [2]: 48.7 µM
IC50 [3]: 45.6 µM
Ratio IC50 (Homo sapiens): 11.5

O=C1CCCCCC1C1CC(=O)N(c2ccccc2)C1=O (centres undefined)
IC50 [1]: 18.4 µM
IC50 [2]: 65.6 µM
IC50 [3]: 63.1 µM
Ratio IC50 (Homo sapiens): 1.66

O=C1CCCCC1C1CC(=O)N(c2ccc(Br)cc2)C1=O (centres undefined)
IC50 [1]: 130 µM
IC50 [2]: 186 µM
IC50 [3]: 99.9 µM
Ratio IC50 (Homo sapiens): 1.64

CC1CCC(=O)C(C2CC(=O)N(c3ccccc3)C2=O)C1 (centres undefined)
IC50 [1]: 69.2 µM
IC50 [2]: 53 µM
IC50 [3]: 77.1 µM
Ratio IC50 (Homo sapiens): 0.93

Reference: ChEMBL document CHEMBL4715833, “Design, synthesis, in-vitro, in-vivo and in-silico studies of pyrrolidine-2,5-dione derivatives as multitarget anti-inflammatory agents” (Eur J Med Chem, 2020)
